# MBD2 inh – inhibitors of MBD2 binding to methylated DNA, primary screen, biochemical, TR-FRET, DNA-binding domain, human; MBD2 binding to methylated oligonucleotide; actives 0.31% (n = 370,000); inhibition, % at 4.4 µM; in the data active = inhibition above about 13%
# UHRF1 binding – UHRF1 methylated DNA binding inhibitors, primary screen, counter-screen for MBD2 inhibitor project, biochemical, TR-FRET, human UHRF1, single concentration | E3 ubiquitin-protein ligase UHRF1 (Homo sapiens), Q96T88 | UHRF1 binding to methylated oligo | inhibition, % at 4.4 µM | actives 0.75% (n = 370,000) | AID 687016, 2013; in the data active = inhibition above about 21%;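 note: UHRF1 SRA domain binding a hemimethylated CpG hairpin DNA probe; 0% = median of test compound wells and 100% = reference inhibitor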
# LEDGF integ inh – blockers of LEDGF/p75-dependent integrase strand transfer – biochemical, TR-FRET, high throughput, primary screen. AID 743269, 2014. HIV-1 integrase (with human LEDGF/p75). inhibition, % at 3.7 µM. actives 0.64% (n = 370,000). TR-FRET IN-LEDGF/p75 DNA integration, Eu/Cy5;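 active = inhibition above the screen-wide mean plus 3 SD, cut at about 13% in these data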;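 note: signal is the Cy5 over europium emission ratio at 671 and 618 nm; 0% = plate median of compound wells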
# NSD2 inh – NSD2 histone methyltransferase inhibitors, primary screen, biochemical, AlphaScreen, single concentration, set 2; Histone-lysine N-methyltransferase NSD2 (Homo sapiens), O96028; NSD2 peptide methylation, 120 min; inhibition, % at 12.5 µM; actives 0.54% (n = 310,000); AID 743445, 2014; in the data active = inhibition above about 50%
# CASP6 VEID inh – human caspase-6 inhibitors, primary screen, biochemical, VEID-R110 fluorescence, single point, set 2; P55212; purified caspase-6, Z-VEID-R110 cleavage fluorescence; inhibition, % at 12.5 µM; actives 0.53% (n = 350,000); AID 686996, 2013;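 active = mean inhibition across replicates at least about 35%, with every replicate also reaching that limit, limit read from the data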;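 note: 0% = median of neutral control wells and 100% = no fluorescence left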
# Target sequence (P55212 24-179 limits assumed): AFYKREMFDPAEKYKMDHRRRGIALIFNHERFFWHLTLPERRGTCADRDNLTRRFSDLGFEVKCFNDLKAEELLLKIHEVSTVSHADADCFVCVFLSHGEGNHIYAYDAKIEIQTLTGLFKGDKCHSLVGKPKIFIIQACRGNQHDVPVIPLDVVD
# Target sequence (P55212 194-293 limits assumed): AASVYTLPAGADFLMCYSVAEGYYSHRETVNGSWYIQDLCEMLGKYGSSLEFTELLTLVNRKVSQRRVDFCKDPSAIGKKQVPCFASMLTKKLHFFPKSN
# TDP2 absorb – human TDP2 enzyme inhibitors, primary screen, biochemical, epi absorbance, recombinant enzyme; Tyrosyl-DNA phosphodiesterase 2 (Homo sapiens), O95551; T5PNP hydrolysis, p-nitrophenol absorbance 415 nm; inhibition, % at 12.8 µM; actives 0.34% (n = 370,000); AID 720702, 2013;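 active = inhibition above the mean of all tested compounds plus 3 SD, set per campaign, cut at about 25% in these data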;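 note: 0% = DMSO with enzyme and 100% = buffer with substrate but no TDP2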
# Target sequence (O95551 whole entry, looked up): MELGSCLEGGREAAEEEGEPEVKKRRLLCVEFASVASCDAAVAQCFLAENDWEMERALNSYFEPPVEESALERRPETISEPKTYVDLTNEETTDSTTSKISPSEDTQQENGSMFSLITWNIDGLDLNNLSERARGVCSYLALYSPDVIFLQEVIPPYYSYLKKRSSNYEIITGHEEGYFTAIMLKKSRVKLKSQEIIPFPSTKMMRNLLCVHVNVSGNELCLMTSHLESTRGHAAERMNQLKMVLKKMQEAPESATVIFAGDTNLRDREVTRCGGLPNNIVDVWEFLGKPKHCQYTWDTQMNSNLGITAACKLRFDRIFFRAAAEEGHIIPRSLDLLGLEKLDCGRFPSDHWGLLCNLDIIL
#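 System – recombinant human TDP2 · Quantity – TDP2 enzyme at 120 nM final · Doses – single concentration, 12.8 µM nominal, with 1% DMSO · Incubation – 2 h at 37 °C · Measured by – epi absorbance of p-nitrophenol freed from T5PNP by hydrolysis · Read-out – % inhibition relative to enzyme-containing and enzyme-free wells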
# TDP2 inh conf – human TDP2 enzyme inhibitors, retest, confirmation, biochemical, epi absorbance, recombinant enzyme; shares compounds with TDP2 absorb; absorbance read-out; inhibition, % at 12.8 µM; actives 22% (n = 1,100); in the data active = inhibition above about 25%;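 note: 0% = vehicle with enzyme and 100% = no enzyme buffer only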
# Numbers without * were called inactive; nt = no result shown. A selection: hits, their analogues and other compounds. The true share with any hit is near 1.9%.
SMILES,MBD2 inh,UHRF1 binding,LEDGF integ inh,NSD2 inh,CASP6 VEID inh,TDP2 absorb,TDP2 inh conf
Cc1nn(CCO)c(N)c1C1(O)C(=O)Nc2c(Cl)cc(Cl)cc21 (configuration not stated),-7.5,-3.4,1.4,5.6,11.2,28.4*,1.4
Cc1[nH]n(-c2ccc(Cl)cc2)c(=O)c1/C=N/c1nnc(-c2ccccc2)s1,-6.0,-3.4,2.0,0.0,nt,37.3*,19.7
CCN1[C@@H]2c3ccc(-c4cccc(F)c4)c(=O)n3C[C@H]1[C@H](CO)[C@H]2C(=O)NCCCN(C)C,nt,nt,nt,nt,-2.0,nt,nt
O=C(NC(N1CCOCC1)C(Cl)(Cl)Cl)c1ccccc1Cl (configuration not stated),1.9,1.2,-3.2,-5.0,-0.8,26.8*,7.9
Cc1ccc(OCCOc2cccc3ccc(C)nc23)c([N+](=O)[O-])c1,-3.1,-3.6,1.6,0.1,2.2,25.4*,10.2
O=C(Nc1nc(Cc2ccccc2)c(Cc2ccccc2)n1Cc1ccccc1)c1ccccc1,0.9,-2.7,5.2,nt,nt,10.1,nt
COc1ccc(CCNC(=O)c2ccccc2)cc1,1.6,-1.1,-3.9,-2.5,-2.1,69.7*,2.1
O=C(Nc1ccc(NC(=O)c2ccco2)cc1)c1ccco1,-1.1,1.0,3.9,21.4,-0.7,28.4*,8.8
N/C(=N\N=C\c1ccc(Br)o1)c1nonc1N,2.9,-5.2,-2.0,2.0,-0.2,30.5*,-0.9
CCCCN1CC(COCc2ccccc2)Oc2cccc(Oc3ccc(OC)cc3)c2S1(=O)=O (configuration not stated),-1.1,-1.6,2.3,nt,1.3,-9.9,nt
Cn1c(=O)c2c(nc(N3CCCC3)n2CC(O)CO)n(C)c1=O (configuration not stated),5.0,-4.4,-1.8,0.0,nt,3.7,nt
CCOc1ccc(NS(=O)(=O)c2ccc(NS(=O)(=O)c3ccccc3)cc2)cc1,-0.5,1.9,-3.2,-1.3,nt,-11.2,nt
COc1cccc2c(SCC(=O)N/N=C/c3ccccc3)cc(C)nc12,-3.0,-6.6,5.5,0.8,4.4,4.4,nt
CCCCCCCC/C=C\CCCCCCCC(=O)O,-0.8,1.7,1.7,nt,7.3,-6.0,nt
O=C1NC(Cc2ccc(O)cc2)c2nc3ccc(Br)cc3c(=O)n2-c2cc3ccccc3cc21 (configuration not stated),-1.0,-0.6,3.6,nt,3.1,-1.1,nt
CC(C)NC(=O)N(C)C[C@@H]1OCCCC[C@@H](C)Oc2ccc(NC(=O)CCC(F)(F)F)cc2C(=O)N([C@@H](C)CO)C[C@H]1C,nt,nt,nt,nt,-2.9,nt,nt
COc1ccc(OC)c(C2C(C#N)=C(N)Oc3c2c(C)nn3-c2ccc(C)cc2)c1 (configuration not stated),-3.8,1.3,3.7,1.3,nt,59.8*,9.4
C[C@H](CO)N1C[C@H](C)[C@H](CN(C)S(=O)(=O)c2ccc(Cl)cc2)Oc2ccc(N(C)C)cc2CC1=O,nt,nt,nt,nt,0.1,nt,nt
COc1ccc(N=Cc2ccc(CNS(=O)(=O)c3ccc(Cl)cc3)o2)cc1,-5.7,-0.6,-1.3,0.5,nt,-5.0,nt
C[C@H]1CN([C@@H](C)CO)S(=O)(=O)c2ccc(-c3ccc(C(=O)N(C)C)cc3)cc2O[C@@H]1CN(C)C(=O)C1CCCCC1,nt,nt,nt,nt,-0.8,nt,nt
Cc1ccc(NC(=O)C2CCN(S(=O)(=O)c3ccccc3)CC2)cc1,-5.7,-2.4,-3.6,-2.7,-1.0,30.4*,5.5
C[C@H]1CN([C@@H](C)CO)C(=O)c2cccc(NC(=O)C3CC3)c2O[C@@H]1CN(C)C(=O)Nc1ccc2c(c1)OCO2,nt,nt,nt,nt,3.5,nt,nt
CCCCC(=O)Nc1nnc(SCC(=O)NC2CC2)s1,-2.7,-1.7,4.2,-2.2,-1.2,39.1*,2.8
CN(C)S(=O)(=O)c1ccc(NC(=O)CN2CCCCCC2)cc1,-0.1,0.8,-2.5,-0.7,-0.3,7.7,nt
COc1ccc(CN(C)C[C@H]2Oc3ccc(NS(=O)(=O)c4ccc(Cl)cc4)cc3C(=O)N([C@@H](C)CO)C[C@H]2C)cc1,nt,nt,nt,nt,3.5,nt,nt
SMILES,MBD2 inh,UHRF1 binding,LEDGF integ inh,NSD2 inh,CASP6 VEID inh,TDP2 absorb,TDP2 inh conf
Cc1ccc2[nH]c(O)c(N=Nc3nc4ccccc4s3)c2c1,-3.4,2.0,-2.1,1.2,-0.2,24.9*,-18.4
COc1cc(/C=C2\SC(=Nc3ccccc3)NC2=O)cc(Cl)c1O,-5.0,-11.2,-1.8,13.6,1.7,-1.4,nt
O=c1cc(-c2ccc(Br)cc2)[nH][nH]1,-0.3,1.9,5.1,0.5,23.5,51.0*,10.2
c1ccc(-c2nc(N3CCCCCC3)c3ccccc3n2)nc1,-3.8,-14.9,0.0,44.2,nt,-12.5,nt
COCCn1cnc2c1c(=O)n(CC(=O)NC(=O)NC(C)(C)C)c(=O)n2Cc1ccccc1,-7.2,-2.7,-0.6,0.3,-0.2,38.6*,1.6
Cc1ccc(S(=O)(=O)N/N=C/c2ccccc2F)cc1[N+](=O)[O-],-1.4,-0.4,-5.9,4.7,0.1,29.0*,8.3
CC(C)(C)c1cc(C(=O)N/N=C/c2ccc(-c3ccccc3[N+](=O)[O-])o2)n[nH]1,-2.4,-10.4,-1.4,8.5,2.1,14.3,nt
COCC(=O)N1[C@H](C(=O)N2CCOCC2)[C@@H](CO)[C@@H]2Cn3c(ccc(C4=CCCCC4)c3=O)[C@@H]21,nt,nt,nt,nt,1.6,nt,nt
CCc1cc(SC#N)cc(C)c1N,7.0,14.5,-3.5,nt,-0.6,31.6*,5.5
CC(C)c1ccc(NC(=O)C2C3C=CC4(O3)C2C(=O)N(CCN2CCOCC2)C4C(=O)NC2CCCCC2)cc1 (configuration not stated),-0.6,4.1,4.4,-1.6,-68.0,-12.6,nt
CN1CCN(CC(=O)Nc2ccc(S(=O)(=O)N(C)C)cc2)CC1,9.6,21.7*,7.8,-0.3,-0.4,33.5*,9.7
CCN(CC)CCCN1C(=O)C2C(C(=O)Nc3ccc(C(C)C)cc3)C3C=CC2(O3)C1C(=O)NC1CCCCC1 (configuration not stated),-3.8,-0.7,1.2,5.0,0.4,26.7*,-1.6
Cc1noc(C)c1S(=O)(=O)N(C)C[C@@H]1OCCCC[C@@H](C)Oc2ccc(NC(=O)NC(C)C)cc2C(=O)N([C@H](C)CO)C[C@@H]1C,nt,nt,nt,nt,1.9,nt,nt
CC(C)Oc1ccc(S(=O)(=O)N2CCOCC2)cc1NC(=O)Cc1c(F)cccc1Cl,1.6,-0.1,1.7,0.9,-4.0,28.6*,0.2
COc1ccc(C)cc1NC(=S)NN1CCN(C)CC1,4.3,1.0,-3.8,-3.7,2.2,29.0*,0.7
Cn1c(-c2ccccc2)cnc1NCc1ccccc1,3.0,-0.1,-0.2,1.0,-2.3,29.2*,-4.9

# Source: PubChem (several laboratories)
